The term MIC denotes the smallest concentration in the dilution series that meets the test's criterion for growth inhibition. A lower MIC goes with a more susceptible organism.

The structures appear in SMILES notation. Values after ≈ are worked out from the molar mass of the structure shown.

Assay type in all cases: functional
In assay [1] the test system is Aspergillus fumigatus. In words: Antifungal activity against aspergillus fumigatus. The method in brief:
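A. fumigatus grown on SAB agar 3–4 d at 35 °C; conidia used as inoculum at final 1 × 10^3 cfu/mL. Broth microdilution in SAB broth, 2-fold serial dilutions of compound dissolved in ethanol or DMSO. Incubated 48 h at 35 °C. MIC read by eye as the lowest concentration with no visible growth. Amphotericin B reference.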

The subject of assay [2] is Candida albicans. Kind of assay: Antifungal activity against candida albicans. Summed up:
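Candida grown 24 h at 35 °C on YM agar, then 6 h at 35 °C with rotation in GYB broth (2% glucose, 1% yeast extract). Final inoculum 2 × 10^3 cfu/mL. 96-well SAB broth microdilution, 2-fold series from ethanol or DMSO solutions. 24 h at 35 °C; MIC = lowest concentration without visible growth. Amphotericin B reference.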

Assay [3] deals with Cryptococcus neoformans. In words: Antifungal activity against cryptococcus neoformans. The method in brief: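 C. neoformans grown on YM agar 48 h at 35 °C, then 6 h in GYB broth at 35 °C with rotation. Final inoculum 2 × 10^4 cfu/mL. SAB broth microdilution with 2-fold serial dilutions (compound in ethanol or DMSO). Incubated 48 h at 35 °C; MIC read visually as the lowest concentration with no growth. Amphotericin B reference.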

With `O=CC1=CC=C(C=O)SS1`, the MIC turned out to be 6.3 µg/mL (≈ 36.6 µM) in assay [1], 1.6 µg/mL (≈ 9.29 µM) in assay [2] and 1.6 µg/mL (≈ 9.29 µM) in assay [3].

In the case of `CO/N=C/C1=CC=C(/C=N/OC)SS1`, the values for the MIC in assay [1], in assay [2] and in assay [3] were 6.3 µg/mL (≈ 27.4 µM), 0.8 µg/mL (≈ 3.47 µM) and 1.6 µg/mL (≈ 6.95 µM), respectively.

As to `O=C(OCC1=CC=C(COC(=O)c2ccccc2)SS1)c1ccccc1`, the MIC in assay [1], in assay [2] and in assay [3] was above 100 µg/mL each time.

As to `OCC1=CC=C(COc2cccnc2)SS1`, the MIC in assay [1] stood at 3.1 µg/mL (≈ 12.2 µM); in assay [2] it was 3.1 µg/mL (≈ 12.2 µM); in assay [3], 1.6 µg/mL (≈ 6.32 µM).

Take `O=C(OCC1=CC=C(CO)SS1)c1ccccc1O`: the minimal inhibitory concentration (MIC) in assay [1], in assay [2] and in assay [3] was 0.2 µg/mL (≈ 0.675 µM) in each case.

For the compound `O=C(OCC1=CC=C(COC(=O)c2cccnc2)SS1)c1cccnc1`, the minimal inhibitory concentration (MIC) in assay [1] and in assay [2] was 2 µg/mL (≈ 5.18 µM) throughout.

Regarding `OCC1=CC=C(CSc2nnnn2-c2ccc(O)cc2)SS1`, the MIC stood at 12.5 µg/mL (≈ 35.5 µM) in assay [1], 25 µg/mL (≈ 70.9 µM) in assay [2] and 6.3 µg/mL (≈ 17.9 µM) in assay [3].

Turning to `CCC(=O)OCC1=CC=C(COC(=O)CC)SS1`, the results for the MIC in assay [1], in assay [2] and in assay [3] were 3.1 µg/mL (≈ 10.7 µM), 12.5 µg/mL (≈ 43.3 µM) and 6.3 µg/mL (≈ 21.8 µM), respectively.

For the compound `O=C(OCC1=CC=C(CO)SS1)C1CCCC1`, the values for the MIC in assay [1] and in assay [2] were 3.1 µg/mL (≈ 11.4 µM) and 6.3 µg/mL (≈ 23.1 µM), respectively.

Turning to `O=c1ccccn1CC1=CC=C(CO)SS1`, the figures for the minimum inhibitory concentration (MIC) in assay [1], in assay [2] and in assay [3] were above 100 µg/mL, above 100 µg/mL and 12.5 µg/mL (≈ 49.3 µM), respectively.

Consider `O=C(OCC1=CC=C(COC(=O)c2ccncc2)SS1)c1ccncc1`, for which the MIC in assay [1] and in assay [2] was 2 µg/mL (≈ 5.18 µM) throughout.

For the compound `COC(=O)c1cccc(OCC2=CC=C(CO)SS2)c1`, the MIC in assay [1] came out at 25 µg/mL (≈ 80.5 µM); in assay [2] it was 3.1 µg/mL (≈ 9.99 µM); in assay [3] it was 6.3 µg/mL (≈ 20.3 µM).

Regarding `CN(C)c1cccc(OCC2=CC=C(CO)SS2)c1`, the MIC was 100 µg/mL (≈ 338 µM) in assay [1], above 50 µg/mL in assay [2] and 50 µg/mL (≈ 169 µM) in assay [3].

For `O=[N+]([O-])c1ccc(OCC2=CC=C(CO)SS2)nc1`, the figures for the MIC in assay [1], in assay [2] and in assay [3] were 0.4 µg/mL (≈ 1.34 µM), 0.2 µg/mL (≈ 0.67 µM) and 0.1 µg/mL (≈ 0.335 µM), respectively.

Consider `O=c1ccc(=O)n(CC2=CC=C(CO)SS2)[nH]1`, for which the minimal inhibitory concentration (MIC) in assay [1], in assay [2] and in assay [3] was above 100 µg/mL in each case.

As to `CC1(C)OCC(COCC2=CC=C(CO)SS2)O1` (stereo not drawn), the MIC in assay [1], in assay [2] and in assay [3] was above 100 µg/mL each time.

`O=C(OCC1=CC=C(CO)SS1)c1ccccc1`: the MIC was 3.1 µg/mL (≈ 11.1 µM) in assay [1], 6.3 µg/mL (≈ 22.5 µM) in assay [2] and 3.1 µg/mL (≈ 11.1 µM) in assay [3].

For `[N-]=[N+]=NCC1=CC=C(CO)SS1`, the MIC in assay [1], in assay [2] and in assay [3] was 0.25 µg/mL (≈ 1.24 µM) each time.

With `O=C(OCC1=CC=C(CO)SS1)c1ccncc1`, the MIC is 1.6 µg/mL (≈ 5.69 µM) in assay [1] and 3.1 µg/mL (≈ 11 µM) in assay [2].

`O=C(Nc1ccccc1O)OCC1=CC=C(CO)SS1`: the MIC in assay [1] amounted to 50 µg/mL (≈ 161 µM); in assay [2], 100 µg/mL (≈ 321 µM); in assay [3] it was 50 µg/mL (≈ 161 µM).

With `O=C(OCC1=CC=C(COC(=O)c2ccccc2O)SS1)c1ccccc1O`, the MIC in assay [1] and in assay [2] was above 250 µg/mL in each case.

Take `OCC1=CC=C(COCC(O)CO)SS1` (stereo not drawn): the minimal inhibitory concentration (MIC) in assay [1], in assay [2] and in assay [3] was above 100 µg/mL in each case.

`OCC1=CC=C(COc2ccccc2)SS1`: the MIC was determined as 25 µg/mL (≈ 99.1 µM) in assay [1], 25 µg/mL (≈ 99.1 µM) in assay [2] and 12.5 µg/mL (≈ 49.5 µM) in assay [3].

As for `O=c1ccc([N+](=O)[O-])cn1CC1=CC=C(CO)SS1`, the values for the MIC in assay [1], in assay [2] and in assay [3] were above 100 µg/mL, above 100 µg/mL and 100 µg/mL (≈ 335 µM), respectively.

Consider `OCC1=CC=C(COc2ccc(-n3ccnc3)cc2)SS1`, for which the results for the MIC in assay [1], in assay [2] and in assay [3] were 100 µg/mL (≈ 314 µM), 12.5 µg/mL (≈ 39.3 µM) and 100 µg/mL (≈ 314 µM), respectively.

Consider `CC1(C)OCC(COCC2=CC=C(COCC3COC(C)(C)O3)SS2)O1` (stereo not drawn), for which the MIC in assay [1], in assay [2] and in assay [3] was above 100 µg/mL each time.

As for `O=C(OCC1=CC=C(COC(=O)C2CCCC2)SS1)C1CCCC1`, the minimal inhibitory concentration (MIC) in assay [1] and in assay [2] was above 250 µg/mL in each case.

For `OCC1=CC=C(COc2ccccc2F)SS1`, the MIC turned out to be 3.1 µg/mL (≈ 11.5 µM) in assay [1], 3.1 µg/mL (≈ 11.5 µM) in assay [2] and 1.6 µg/mL (≈ 5.92 µM) in assay [3].

For `CC(=O)NCC1=CC=C(CO)SS1`, the MIC in assay [1] was above 100 µg/mL; in assay [2], above 100 µg/mL; in assay [3] it was 100 µg/mL (≈ 460 µM).

On to `[N-]=[N+]=NCC1=CC=C(CCl)SS1`, for which the minimum inhibitory concentration (MIC) in assay [1] came out at 50 µg/mL (≈ 228 µM); in assay [2], 25 µg/mL (≈ 114 µM); in assay [3], 6.3 µg/mL (≈ 28.7 µM).

With `N#CC1=CC=C(CO)SS1`, the MIC in assay [1] was found to be 1.6 µg/mL (≈ 9.34 µM); in assay [2], 0.8 µg/mL (≈ 4.67 µM); in assay [3], 0.8 µg/mL (≈ 4.67 µM).

`CC1(C)OCC(COCC2=CC=C(COCC(O)CO)SS2)O1` (stereo not drawn): the MIC in assay [1], in assay [2] and in assay [3] was above 100 µg/mL in each case.

In the case of `COC(=O)/C=C/C1=CC=C(CO)SS1`, the MIC in assay [1], in assay [2] and in assay [3] was 6.3 µg/mL (≈ 27.4 µM) throughout.

With `OCC1=CC=C(COc2cccc(O)c2)SS1`, the values for the minimum inhibitory concentration (MIC) in assay [1], in assay [2] and in assay [3] were above 100 µg/mL, 50 µg/mL (≈ 186 µM) and 100 µg/mL (≈ 373 µM), respectively.

Turning to `O=C(NCC1=CC=C(CO)SS1)c1ccccc1O`, the minimum inhibitory concentration (MIC) in assay [1] was above 100 µg/mL; in assay [2], above 100 µg/mL; in assay [3], 100 µg/mL (≈ 339 µM).

`COC(=O)c1ccc(OCC2=CC=C(CO)SS2)cc1`: the MIC in assay [1] amounted to 12.5 µg/mL (≈ 40.3 µM); in assay [2], 3.1 µg/mL (≈ 9.99 µM); in assay [3], 3.1 µg/mL (≈ 9.99 µM).

For the compound `Cc1ccc(S(=O)(=O)NC(=O)OCC2=CC=C(CO)SS2)cc1`, the figures for the MIC in assay [1], in assay [2] and in assay [3] were 100 µg/mL (≈ 268 µM), 100 µg/mL (≈ 268 µM) and 50 µg/mL (≈ 134 µM), respectively.

As for `OCC1=CC=C(COc2ccccn2)SS1`, the minimal inhibitory concentration (MIC) in assay [1], in assay [2] and in assay [3] was 3.1 µg/mL (≈ 12.2 µM) each time.

For the compound `CCOC(=O)/C=C/C1=CC=C(CO)SS1`, the MIC in assay [1] is 25 µg/mL (≈ 102 µM); in assay [2], 12.5 µg/mL (≈ 51.2 µM); in assay [3], 6.3 µg/mL (≈ 25.8 µM).

Regarding `COC(=O)c1ccccc1OCC1=CC=C(CO)SS1`, the results for the minimum inhibitory concentration (MIC) in assay [1], in assay [2] and in assay [3] were 12.5 µg/mL (≈ 40.3 µM), 6.3 µg/mL (≈ 20.3 µM) and 6.3 µg/mL (≈ 20.3 µM), respectively.

For the compound `OCC1=CC=C(COc2ccccc2O)SS1`, the minimal inhibitory concentration (MIC) was found to be 12.5 µg/mL (≈ 46.6 µM) in assay [1], 6.3 µg/mL (≈ 23.5 µM) in assay [2] and 25 µg/mL (≈ 93.2 µM) in assay [3].

Turning to `O=C(NCC1=CC=C(CO)SS1)Nc1ccccc1O`, the MIC in assay [1], in assay [2] and in assay [3] was above 100 µg/mL throughout.

For the compound `CC(C)C(=O)OCC1=CC=C(COC(=O)C(C)C)SS1`, the minimum inhibitory concentration (MIC) in assay [1] was 6.3 µg/mL (≈ 19.9 µM); in assay [2], above 100 µg/mL; in assay [3] it was 12.5 µg/mL (≈ 39.5 µM).

As to `OCC1=CC=C(COc2ccc(O)nn2)SS1`, the MIC in assay [1], in assay [2] and in assay [3] was above 100 µg/mL throughout.

`CO/N=C/C1=CC=C(CO)SS1`: the minimal inhibitory concentration (MIC) in assay [1], in assay [2] and in assay [3] was 6.3 µg/mL (≈ 31 µM) in each case.

Regarding `C#Cc1cccc(OCC2=CC=C(CO)SS2)c1`, the MIC is 6.3 µg/mL (≈ 22.8 µM) in assay [1], 1.6 µg/mL (≈ 5.79 µM) in assay [2] and 1.6 µg/mL (≈ 5.79 µM) in assay [3].

As for `OCC1=CC=C(COc2cc(C(F)(F)F)ccc2Cl)SS1`, the MIC in assay [1] is 6.3 µg/mL (≈ 17.8 µM); in assay [2], 1.6 µg/mL (≈ 4.51 µM); in assay [3], 1.6 µg/mL (≈ 4.51 µM).

Regarding `OCC1=CC=C(COc2ccccc2C(F)(F)F)SS1`, the MIC in assay [1] worked out at 50 µg/mL (≈ 156 µM); in assay [2], 25 µg/mL (≈ 78 µM); in assay [3] it was 6.3 µg/mL (≈ 19.7 µM).

The values above are taken from ChEMBL document CHEMBL1128433, “Novel 1,2-dithiins: synthesis, molecular modeling studies, and antifungal activity” (1995).
